From PMC6415796 (Nano letters, 2015)
“Also recorded” adds a separate entry of the source. Strand notation (5' to 3'): a small letter for the sugar, then the base; units joined by * are phosphorothioate-linked, units joined directly phosphodiester-linked; [ ] holds rarer units or linkages, { } end groups; capitals alone tell only the bases. [tcDNA-N] = tricyclo-DNA nucleotide (N: the base); m = 2'-O-methyl

Experiments:
[1] = DLS analysis of ASOs in PBS; assay type: physicochemical; conditions: 1 mM ASO in PBS, each measured 3 times
[2] = DLS after incubation with physiological albumin solution; assay type: physicochemical; conditions: equal volume BSA 4.25 g/dL in PBS, 1 h at 37 °C, diluted 10x before DLS
[3] = test system: Differentiated C2C12 cells; experiment: Uptake of FITC-labelled ASOs with SR ligands; assay type: cell-based, murine; conditions: ligand pretreatment 1 h, then FITC-ASO 200 nM for 4 h
How it was run: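 C2C12 cells were grown in DMEM with 10% FBS, then differentiated 3-4 days in DMEM with 2% horse serum (2.5x10⁴/cm²). Cells were pretreated 1 h with scavenger-receptor ligands or control polyanions at 100 μg/ml. They were then given FITC-2'OMePS or FITC-tcDNA (200 nM) for 4 h, washed, and methanol-fixed (-20 °C, 10 min). Mean fluorescence intensity came from microscopy images; one-way ANOVA, mean ± SEM.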

[4] = TEM visualization of self-assembled nanoparticles; assay type: physicochemical; conditions: Fig. S3
[5] = test system: class A scavenger receptor subtypes (SCARAs); experiment: PPMO splice-switching activity; assay type: cell-based, murine; conditions: for Effect of SR ligand or control on splice-switching activity of PPMO: differentiated C2C12, ligand 50 μg/ml for 1 h before PPMO 500 nM for 4 h in Opti-MEM, then 20 h, nested RT-PCR
SCARA1 = target: T1, SCARA1 (Mus musculus, UniProt P30204); experiment: Dmd exon 23 skipping; assay type: in vivo, mice; conditions: 10 mg/kg intravenous, 1 week, n=4, qPCR
T1 sequence (P30204 1-351 limits assumed): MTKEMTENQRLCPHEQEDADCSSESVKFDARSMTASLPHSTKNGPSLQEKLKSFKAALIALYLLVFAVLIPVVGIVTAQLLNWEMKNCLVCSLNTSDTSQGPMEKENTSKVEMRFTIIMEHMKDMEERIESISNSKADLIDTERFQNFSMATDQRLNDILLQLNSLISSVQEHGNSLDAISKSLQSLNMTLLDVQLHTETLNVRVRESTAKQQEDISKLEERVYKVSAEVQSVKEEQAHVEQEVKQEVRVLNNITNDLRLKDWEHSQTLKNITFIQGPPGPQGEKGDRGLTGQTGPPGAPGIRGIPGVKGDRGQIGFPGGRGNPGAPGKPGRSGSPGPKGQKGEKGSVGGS
How it was run: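 SCARA1-/- and C57BL/6 mice (14 months old, n = 4) received 10 mg/kg peptide–PMO conjugate in 0.9% saline via tail vein. After one week, tibialis anterior, diaphragm and heart were snap-frozen. Multiplex Taqman qPCR on 25 ng cDNA used FAM primers spanning exon 20-21 and HEX primers spanning exon 23-24. Skipping percentage came from normalising exon 23-24 to exon 20-21 amplification.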

[6] = Critical micelle concentration by dye micellization method; assay type: physicochemical; conditions: eosin Y 0.019 mM, absorbance at 542 nm, rounded value
[7] = Zeta potential measurement; assay type: physicochemical
[8] = Uptake and activity comparison of fluorescently labelled ASOs; assay type: cell-based; conditions: Fig. S4

2’OMe: 2’Omethyl phosphorothioate ASO 5’- GGCCAAACCUCGGCUUACCU-3’, synthesized by IDT (antisense mG*mG*mC*mC*mA*mA*mA*mC*mC*mU*mC*mG*mG*mC*mU*mU*mA*mC*mC*mU)
DLS population profile (peaks) [1]: predominant peak was of singular molecules | DLS size of predominant peak (singular molecules) [1]: around 2 nm | DLS particulate peaks in albumin model [2]: failed to do so | Uptake in the presence of fucoidin and dextran sulfates [3]: only partially inhibited

RXRRBRRXR YQFLI RXRBRXRB [Pip6a-PMO]
Nanoparticle formation and relative size by TEM [4]: spontaneously forms nanoparticles; also recorded: smaller than B-PMO nanoparticles | Uptake in the presence of SR ligands ([5]; Fig. S3): significantly inhibited | Exon 23-skipping activity in SCARA1 knock-out versus wild-type mice, diaphragm (SCARA1): significantly reduced | Exon 23-skipping activity in SCARA1 knock-out versus wild-type mice, heart (SCARA1): significantly reduced

RXRRBRRXRRBRXB [PPMO]
DLS population profile (peaks) [1]: two peaks, one for singular molecules and one representing a particulate population | DLS particulate peaks in albumin model [2]: high intensity particulate peaks | Critical micelle concentration (CMC) [6]: about 1.4 μM | Zeta potential ([7]; in PBS): -1.21 ± 0.63 | Zeta potential ([7]; in serum-free medium): -3.48 ±2.31 | Zeta potential ([7]; in water): 10 ± 2.70 | Extent of uptake relative to other chemistries [8]: several folds higher uptake than the other two chemistries

chondroitin sulfate
Effect of SR ligand or control on splice-switching activity of PPMO [5]: no effect

dextran sulfate
Effect of SR ligand or control on splice-switching activity of PPMO [5]: completely inhibited

fucoidin sulfate
Effect of SR ligand or control on splice-switching activity of PPMO [5]: completely inhibited

tcDNA: phosphorothioated tricyclo DNA 5’-AACCTCGGCTTACCT-3’, synthesized by SYNTHENA (all [tcDNA-N], all phosphorothioate, methylation of C not given here)
Extent of uptake relative to other chemistries [8]: significantly higher than that of 2’OMe
